ChEMBL document CHEMBL1133575 (J Med Chem, 2000)

How the values were obtained:
[1] = biological target: Sodium-dependent dopamine transporter (Homo sapiens, UniProt Q01959); assay: Binding Affinity to cocaine site of dopamine transporter in caudate nuclei which was homogenized and incubated with [3H]mazindol.
[2] = biological target: T1, Sodium-dependent dopamine transporter (Rattus norvegicus, UniProt P23977); assay: Inhibition of [3H]DA Uptake at dopamine transporter in rat cortex was measured by liquid scintillation spectrometry; assay type: tissue-based
T1 sequence (P23977 whole entry): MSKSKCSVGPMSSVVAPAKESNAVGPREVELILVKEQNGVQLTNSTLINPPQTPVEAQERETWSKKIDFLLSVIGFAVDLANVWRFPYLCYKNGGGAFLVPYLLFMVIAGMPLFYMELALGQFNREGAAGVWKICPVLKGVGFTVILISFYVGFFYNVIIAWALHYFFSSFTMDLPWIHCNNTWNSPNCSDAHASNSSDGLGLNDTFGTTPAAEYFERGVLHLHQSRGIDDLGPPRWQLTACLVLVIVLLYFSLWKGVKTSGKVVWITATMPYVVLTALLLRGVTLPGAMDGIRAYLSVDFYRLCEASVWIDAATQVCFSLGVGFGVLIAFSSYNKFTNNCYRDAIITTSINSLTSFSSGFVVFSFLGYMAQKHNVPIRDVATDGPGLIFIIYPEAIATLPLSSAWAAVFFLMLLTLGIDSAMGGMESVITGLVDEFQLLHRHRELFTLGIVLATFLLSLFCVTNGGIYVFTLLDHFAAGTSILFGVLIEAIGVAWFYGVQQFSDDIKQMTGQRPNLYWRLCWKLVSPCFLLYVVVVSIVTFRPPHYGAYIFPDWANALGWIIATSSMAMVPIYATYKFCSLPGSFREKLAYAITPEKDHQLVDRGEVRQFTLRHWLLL

[3] = biological target: Norepinephrine transporter (Rattus norvegicus, UniProt Q9WTR4); assay: Compound was tested for Inhibition of [3H]NE Uptake in rat parietal/occipital cortex
Chain of Norepinephrine transporter (Q9WTR4 whole entry): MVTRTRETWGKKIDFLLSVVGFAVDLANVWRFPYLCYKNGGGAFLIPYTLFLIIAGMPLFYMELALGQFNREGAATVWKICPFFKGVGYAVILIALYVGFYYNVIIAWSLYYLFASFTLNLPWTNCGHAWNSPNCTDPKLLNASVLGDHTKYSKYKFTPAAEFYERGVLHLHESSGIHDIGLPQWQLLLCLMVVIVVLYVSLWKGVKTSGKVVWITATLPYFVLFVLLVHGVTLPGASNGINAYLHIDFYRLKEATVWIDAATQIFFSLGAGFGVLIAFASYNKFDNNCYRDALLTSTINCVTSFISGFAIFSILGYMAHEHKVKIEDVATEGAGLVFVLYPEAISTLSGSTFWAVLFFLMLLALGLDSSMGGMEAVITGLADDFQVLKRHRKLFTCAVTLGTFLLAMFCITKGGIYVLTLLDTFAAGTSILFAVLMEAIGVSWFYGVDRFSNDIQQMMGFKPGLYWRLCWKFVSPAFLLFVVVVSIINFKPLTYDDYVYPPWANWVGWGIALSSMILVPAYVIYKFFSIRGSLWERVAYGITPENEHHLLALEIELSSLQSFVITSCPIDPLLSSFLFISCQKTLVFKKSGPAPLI
How it was run: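 [3H]NE uptake used rat parietal/occipital cortex synaptosomes in modified KRH buffer. Drug was preincubated for 30 min at 37 °C, then radiolabel was added for 5 min. Uptake was stopped with cold sodium-free buffer, filtered and counted by liquid scintillation. Specific uptake was defined with 1 uM desipramine.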

[4] = biological target: Sodium-dependent serotonin transporter (Rattus norvegicus, UniProt P31652); assay: Compound was tested for Inhibition of [3H]5-HT Uptake in rat mid brain.; assay type: tissue-based
Chain of Sodium-dependent serotonin transporter (P31652 whole entry): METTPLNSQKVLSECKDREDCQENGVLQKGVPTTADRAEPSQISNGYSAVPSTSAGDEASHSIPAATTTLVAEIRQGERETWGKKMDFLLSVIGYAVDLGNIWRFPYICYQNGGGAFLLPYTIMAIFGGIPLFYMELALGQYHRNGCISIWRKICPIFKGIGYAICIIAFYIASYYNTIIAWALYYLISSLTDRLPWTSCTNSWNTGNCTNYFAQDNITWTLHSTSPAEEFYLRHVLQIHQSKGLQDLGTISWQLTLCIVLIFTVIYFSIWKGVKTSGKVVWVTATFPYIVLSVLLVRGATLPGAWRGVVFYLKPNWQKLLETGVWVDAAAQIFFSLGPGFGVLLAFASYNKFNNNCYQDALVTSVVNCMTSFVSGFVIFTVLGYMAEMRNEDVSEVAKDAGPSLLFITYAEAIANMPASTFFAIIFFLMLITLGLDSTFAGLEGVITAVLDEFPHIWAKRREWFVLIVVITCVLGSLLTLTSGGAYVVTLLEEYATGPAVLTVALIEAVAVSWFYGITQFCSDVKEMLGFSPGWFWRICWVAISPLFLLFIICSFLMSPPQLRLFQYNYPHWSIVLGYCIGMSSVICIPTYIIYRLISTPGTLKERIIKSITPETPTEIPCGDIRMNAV
How it was run: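 [3H]5-HT uptake used rat midbrain synaptosomes in modified KRH buffer. Drug was preincubated for 30 min at 37 °C, then tritiated substrate was added for 5 min. Uptake was stopped in cold sodium-free buffer, filtered and counted by scintillation. Specific uptake was defined with 10 uM fluoxetine.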

[5] = biological target: T1, Sodium-dependent dopamine transporter; assay: Inhibition of [3H]DA Uptake at Dopamine transporter in rat cortex was measured by liquid scintillation spectrometry; assay type: tissue-based
[6] = biological target: T1, Sodium-dependent dopamine transporter; assay: Binding Affinity to cocaine site of Dopamine transporter in caudate nuclei which was homogenized and incubated with [3H]mazindol.
How it was run: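 Rat striatal membranes, washed in KRH buffer (pH 7.4, with 0.01 mM nialamide) and frozen at −80 °C, thawed at 75–125 ug protein/mL. Incubated with [3H]mazindol plus competitor for 60 min at 4 °C. […] Separated by GF/C filtration and counted by scintillation. IC50 fitted with LIGAND.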

Chain of Sodium-dependent dopamine transporter (Homo sapiens, UniProt Q01959) (Q01959 whole entry): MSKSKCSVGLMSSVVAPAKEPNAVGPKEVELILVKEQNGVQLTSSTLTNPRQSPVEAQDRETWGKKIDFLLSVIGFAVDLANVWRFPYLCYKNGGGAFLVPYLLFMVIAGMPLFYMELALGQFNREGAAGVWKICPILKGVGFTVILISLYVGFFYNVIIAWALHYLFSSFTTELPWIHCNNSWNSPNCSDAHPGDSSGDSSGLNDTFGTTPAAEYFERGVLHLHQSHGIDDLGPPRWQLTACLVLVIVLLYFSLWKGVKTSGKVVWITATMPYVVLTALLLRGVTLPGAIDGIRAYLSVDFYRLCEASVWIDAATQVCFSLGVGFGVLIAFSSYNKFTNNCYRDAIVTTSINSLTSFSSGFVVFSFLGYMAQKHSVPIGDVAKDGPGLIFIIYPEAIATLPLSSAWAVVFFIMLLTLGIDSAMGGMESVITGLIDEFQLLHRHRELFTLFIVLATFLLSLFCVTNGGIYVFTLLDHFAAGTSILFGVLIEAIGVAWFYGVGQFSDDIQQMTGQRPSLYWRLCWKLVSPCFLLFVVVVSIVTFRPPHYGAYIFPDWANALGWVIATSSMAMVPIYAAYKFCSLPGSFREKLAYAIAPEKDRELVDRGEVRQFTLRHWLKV

For `CN1CCC(O)(c2ccc(Cl)cc2Cl)C([C@@H](O)c2ccc(Cl)cc2Cl)C1` (stereo not given in full), which Ki [1] is on record?
The Ki was 4.35 µM.

What about the Ki [2] of the same compound?
Its Ki is 7.52 µM.

With `Cc1ccc(C2OC(=O)OC3(c4ccc(C)cc4)CCN(C)CC23)cc1` (stereo not given) as the compound, how does the Ki [2] read?
Its Ki is 9.48 µM.

`CN1CCC(O)(c2ccc(Cl)c(Cl)c2)C(C(=O)c2ccc(Cl)c(Cl)c2)C1` (stereo not given) was tested. Which Ki [3] did it give?
The Ki was 0.177 µM.

What about the Ki [1] of the same compound?
Its Ki is 0.0109 µM.

And the Ki [4]?
Its Ki is 2.38 µM.

What about the Ki [2] of the same compound?
The Ki was 0.051 µM.

With `CN1CCC(O)(c2ccccc2)C(C(=O)c2ccccc2)C1` (stereo not given) as the compound, how does the Ki [5] read?
Its Ki is 2.59 µM.

And the Ki [6]?
The Ki was 4.42 µM.

How did the Ki [2] turn out when `CN1CCC(O)(c2ccc(Cl)cc2Cl)C(C(=O)c2ccc(Cl)cc2Cl)C1` (stereo not given) was run?
The Ki was 5.85 µM.

What does the source list for `Cc1ccc(C(=O)C2CN(C)CCC2(O)c2ccc(C)cc2)cc1` (stereo not given)?
Ki [5]: 0.36 µM; Ki [3]: 3.86 µM; Ki [4]: 1.63 µM; Ki [6]: 0.492 µM

For `CN1CCC(O)(c2ccc(Cl)c(Cl)c2)C([C@@H](O)c2ccc(Cl)c(Cl)c2)C1` (stereo not given in full), which Ki [1] is on record?
Its Ki is 4.14 µM.

And the Ki [2]?
Its Ki is 4.22 µM.

How did the Ki [1] turn out when `Cc1ccc([C@H](O)C2CN(C)CCC2(O)c2ccc(C)cc2)cc1` (stereo not given in full) was run?
Its Ki is 10.7 µM.

What about the Ki [2] of the same compound?
Its Ki is 15.8 µM.

With `CN1CCC(O)(c2ccc(F)cc2)C(C(=O)c2ccc(F)cc2)C1` (stereo not given) [FLAZALONE] as the compound, how does the Ki [1] read?
Its Ki is 5.7 µM.

What about the Ki [2] of the same compound?
Its Ki is 4.2 µM.
